A short description of assay [1]: Competitive displacement assay. It is filed as binding. The following applies: ratio of equilibrium KD values. In outline:
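Human GRP1 PH (residues 255–392) or mouse PLCδ1 PH (12–142) GST fusions, made in E. coli BL21. Sonicated vesicles mimic the plasma membrane (PE/PC/PS/PI/SM/CH/dPE/PIPn, 27.5/10.5/21/4.5/4.5/25/5/2 mol%). Sample: 0.5 μM protein, 300 μM total lipid, 3 μM accessible PI(4,5)P2 or PI(3,4,5)P3, pH 7.4 HEPES/KCl buffer plus 10 mM DTT, 25°C. IP6 titrated while FRET decrease is monitored. Protein-free control subtracted. KD(PIPn) calculated from fitted KI(IP6)app and KD(IP6).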

Assay [2] is described as follows: Stopped-flow association and dissociation kinetics, PM. It is filed as binding. In outline:
(§1)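 Stopped-flow FRET in binding buffer plus 10 mM DTT, 25°C, on plasma-membrane-mimic vesicles. Association: 0.5 μM PH domain mixed with vesicles (300 μM total lipid, 3 μM accessible PIP); kon from the dominant fast phase of a double-exponential fit. Dissociation: preformed complex mixed with excess IP6 (PI(3,4,5)P3: 10 mM wild type, 20 mM mutants; PI(4,5)P2: 8 mM). KD = koff/kon; ≥3 runs averaged.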

Assay [3] is described as follows: IP6 binding to free PH domain, intrinsic tryptophan fluorescence titration. The following applies: read-out: KD(IP6); free PH domain 0.5 μM, 25°C, binding buffer plus 10 mM DTT. In outline: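 GST-fused PH domain (0.5 μM) titrated with IP6. Intrinsic Trp excitation 284 nm; emission 322 nm (GRP1) or 340 nm (PLCδ1). A parallel control with sodium phosphate at six times the IP6 concentration is subtracted after dilution correction. KD from nonlinear least-squares hyperbolic fit. Triplicate titrations, mean ±1 SD; reported constants average ≥3 independent fits.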

The nature of assay [4]: Stopped-flow association and dissociation kinetics, PM. It is filed as binding. Summed up: as §1
The source holds these as a separate data set.

Assay [5] has as its system NIH 3T3 cells. The experiment in a line: Live cell imaging of plasma membrane targeting of citrine-coupled PH domains. It is filed as cell-based. The following applies: serum-starved NIH 3T3 cells. In outline:
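NIH 3T3 fibroblasts grown in DMEM with 10% FBS and transfected with Lipofectamine 2000 (4 μg DNA) with N-terminal citrine–PH fusions. Replated 24–48 h post-transfection, then serum-starved 6 h in DMEM with 0.2% BSA at 37°C. Imaged live by wide-field fluorescence microscopy in HEPES-buffered HBSS, pH 7.4, with 0.01% BSA.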

B1: WT: native PH domain of human GRP1 (residues 255–392), GST-fusion purified; citrine fusion in cells (protein, UniProt O43739 255-392, looked up, fragment)
chain: GNDLTHTFFNPDREGWLLKLGGGRVKTWKRRWFILTDNCLYYFEYTTDKEPRGIIPLENLSIREVEDPRKPNCFELYNPSHKGQVIKACKTEADGRVVEGNHVVYRISAPSPEEKEEWMKSIKASISRDPFYDMLATR
modifications: PH domain GST or citrine fusion
What is called koff is the rate constant with which the complex falls apart. A higher koff goes with a short-lived complex. Turning to B1, the “weaker binding of membrane-bound PI(4,5)P2 than PI(3,4,5)P3” value in assay [1] was “over 200 fold”. For the same molecule, the kon in assay [2] (PM(+)PI(3,4,5)P3, 25°C) is 14 ± 1 ×10^6 M^−1 s^−1. This molecule also displayed a koff in assay [2] (PM(+)PI(3,4,5)P3, excess IP6, 25°C) of 0.79 ± 0.01 s⁻¹. Moreover, the Kd was 55 ± 1 nM in assay [2] (read-out: KD (koff/kon), PM(+)PI(3,4,5)P3, calculated from kinetic constants) and 20000 ± 3000 nM in assay [3].

B2: PLCδ1: PH domain of mouse PLCδ1 (residues 12–142), PI(4,5)P2-specific control (protein, UniProt Q8R3B1 12-142, looked up, fragment)
chain: GLQDDPDLQALLKGSQLLKVKSSSWRRERFYKLQEDCKTIWQESRKVMRSPESQLFSIEDIQEVRMGHRTEGLEKFARDIPEDRCFSIVFKDQRNTLDLIAPSPADVQHWVQGLRKIIDRSGSMDQRQKLQ
modifications: PH domain
As to B2, the Kd in assay [3] was 4000 ± 1000 nM; in assay [4] (read-out: KD (koff/kon), PM(+)PI(4,5)P2, calculated from kinetic constants) it was 81 ± 5 nM. For the same molecule, the kon in assay [4] (PM(+)PI(4,5)P2, 25°C) is listed as 180 ± 10 ×10^6 M^−1 s^−1. In assay [4] (PM(+)PI(4,5)P2, excess IP6, 25°C), the off-rate constant (koff) was 15 ± 1 s⁻¹. In addition, the “relocation from plasma membrane to cytoplasm on PI(4,5)P2 hydrolysis” value in assay [5] (20 μM ionomycin, 2 mM extracellular Ca2+, three minute) was “fully relocates”. The “cellular distribution in resting cells” value in assay [5] (citrine fusion) is “targeted to plasma membrane”.

The values above are taken from article PMC3217903 (Biochemistry, 2011).
